Measured values collected from several papers.
Compare with care: the assays were run in different laboratories.
Organism: Bacillus subtilis
Observed: microbial growth

SMILES	method	strain	time	MIC
CCCCCCCCCC(=O)N[C@@H](Cc1c[nH]c2ccccc12)C(=O)N[C@H](CC(N)=O)C(=O)N[C@@H](CC(=O)O)C(=O)N[C@@H]1C(=O)NCC(=O)N[C@@H](CCCN)C(=O)N[C@@H](CC(=O)O)C(=O)N[C@H](C)C(=O)N[C@@H](CC(=O)O)C(=O)NCC(=O)N[C@H](CO)C(=O)N[C@@H]([C@H](C)CC(=O)O)C(=O)N[C@@H](CC(=O)c2ccccc2N)C(=O)O[C@@H]1C	broth dilution	168	–	0.25 µg/mL
CCCCCCCCCCCC(=O)C(F)(F)P(=O)(O)O	–	ATCC23857	–	> 200 µg/mL
Cc1c(NN=C(C#N)C2=NC(=O)CS2)c(=O)n(-c2ccccc2)n1C	broth dilution	–	–	0.98 µg/mL
CCCCCCCCCCCC(=O)OC[C@H]1O[C@@H](n2cc(C)c(=O)[nH]c2=O)C[C@@H]1OC(=O)c1ccc(C(C)(C)C)cc1	broth dilution	–	–	1 µg/mL
CCCCCCCCCCCCCCCC(=O)NP(=O)(O)O	–	ATCC23857	–	> 200 µg/mL
CCC1C(=NOCc2cn(-c3ccccc3)nn2)CC(c2ccccc2)OC1c1ccccc1 (stereo not shown)	broth dilution	MTCC121	24 h	25 µg/mL
CCCCCCCC(=O)CP(=O)(O)O	–	ATCC23857	–	> 200 µg/mL
Oc1cc(Cl)ccc1Oc1ccc(Cl)cc1Cl	–	–	–	1.8 µg/mL
CC1C(=NOCc2cn(-c3ccccc3)nn2)CC(c2ccccc2)OC1c1ccccc1 (stereo not shown)	broth dilution	MTCC121	24 h	50 µg/mL
CO[C@@H]1[C@@H](OC(N)=O)[C@@H](O)[C@H](Oc2ccc3c(O)c(NC(=O)c4ccc(O)c(CC=C(C)C)c4)c(=O)oc3c2C)OC1(C)C	broth dilution	ATCC6633	–	< 6.25 µM
